A selection: hits, their analogues and other compounds. The true share with any hit is near 2%.
HSP90 refold inh: inhibitors of HSP90 luciferase refolding in rabbit reticulocyte lysate; luciferase refolding luminescence, 3 h; AID 1789; inhibition, % at 5.6 µM; hit rate 0.91% among 290,000;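 active = inhibition above the screen-wide mean plus 3 SD, computed separately per campaign, cut at about 16% in these data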;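 note: 0% = DMSO wells and 100% = 60 µM geldanamycin wells; inhibitors lower the luminescence because luciferase stays unfolded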
FLuc stim CS: affects firefly luciferase, flagging false hits in luciferase stimulation screens. activation factor at 10 µM. 200,000 tested, under 10 active. ATPlite luciferase biochemical, luminescence, 10 min; 0 = ATP-free wells, 1 = DMSO control. P08659;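 active = luciferase activation factor, scaled between plate controls, of at least 2 with compound at 10 µM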
Target sequence (P08659 whole entry, looked up): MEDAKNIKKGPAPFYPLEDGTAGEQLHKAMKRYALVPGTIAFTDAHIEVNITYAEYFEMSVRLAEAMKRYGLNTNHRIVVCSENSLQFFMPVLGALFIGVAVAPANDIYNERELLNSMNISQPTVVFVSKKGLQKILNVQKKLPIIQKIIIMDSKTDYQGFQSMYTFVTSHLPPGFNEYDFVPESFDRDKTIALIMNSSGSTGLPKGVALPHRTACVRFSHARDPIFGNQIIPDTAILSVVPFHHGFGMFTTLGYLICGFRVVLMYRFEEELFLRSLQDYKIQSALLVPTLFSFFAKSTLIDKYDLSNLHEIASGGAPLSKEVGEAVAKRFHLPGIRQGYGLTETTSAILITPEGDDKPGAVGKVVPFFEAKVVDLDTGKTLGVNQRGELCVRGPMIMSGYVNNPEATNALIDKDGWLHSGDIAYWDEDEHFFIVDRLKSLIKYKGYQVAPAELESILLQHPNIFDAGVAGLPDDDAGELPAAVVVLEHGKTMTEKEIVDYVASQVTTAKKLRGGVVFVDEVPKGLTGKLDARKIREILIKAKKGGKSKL
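System: cell-free luciferase reagent; medium: PBS as buffer for the ATP substrate; doses: test compounds dosed from 2 mM stocks in 100% DMSO; incubation: 10 min, room temperature; measured by: luminescence from luciferase reaction; read-out: luciferase activation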
PPC-1+TRAIL kill: PPC-1 cancer cell killing with TRAIL present; PPC-1 cells + TRAIL, ATPLite viability luminescence; cell killing (% activity), % at 4 µM or 5 µM; hit rate 0.41% among 220,000; AID 1443;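 active = cell killing above 50% in the first pass at 4 µM, then a duplicate retest at 5 µM averaging 50% or more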;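 note: plate controls were cells with TRAIL plus DMSO for no effect and medium-only wells lacking cells for full effect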
TRAIL sens C8: sensitizes caspase-8 expressing cells to TRAIL; NB7+C8 cells + TRAIL, ATPlite viability luminescence; inhibition (viability loss, TRAIL sensitization), % at 10 µM; hit rate 1% among 360,000;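 active = compounds causing at least 50% loss of cell viability in the single-dose screen, relative to plate controls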
FLuc inhib CS: inhibits firefly luciferase, flagging false hits in luciferase inhibition screens; ATPLite firefly luciferase biochemical luminescence, 10 min; inhibition, % at 10 µM; hit rate 1.5% among 200,000;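 active = inhibition above about 50% when tested at 10 µM, limit read from the data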
PPC1 cytotox: PPC-1 cell cytotoxicity. hit rate 50% among 1,200. cytotoxicity, % at 5 µM. PPC-1 viability, ATPlite luminescence, overnight. shares compounds with PPC-1+TRAIL kill;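 active = reconfirmed compounds whose average cytotoxicity reaches 50% or more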;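 note: 0% = DMSO-treated cells and 100% = wells holding medium but no cells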
* hit, by the source's call; / = no result given.

SMILES	HSP90 refold inh	FLuc stim CS	PPC-1+TRAIL kill	TRAIL sens C8	FLuc inhib CS	PPC1 cytotox
Cc1ccc(/C=C/C(=O)C2C(=O)c3ccccc3C2=O)cc1	3.9	0	94.8*	85.1*	97.3*	94.1*
CCOc1ccc(OCCC(=O)Nc2ccc(N3CCOCC3)cc2N2CCOCC2)cc1	/	/	/	-0.7	/	/
Cc1[nH]nc(C(=O)NN=Cc2ccccc2Cl)c1N=NN(C)C	/	/	/	3.6	/	/
Cc1ccc2ccccc2c1NC(=O)CNCc1ccccc1	/	/	/	-6.1	/	/
COc1cc([N+](=O)[O-])ccc1N/C=C/C(=O)c1cccs1	13.9	0.1	89.1*	88.9*	93.4*	90.5*
CC1(OC(=O)C2CCCC2)C(=O)C=C2C=C(c3ccsc3)N(C(CO)CO)C=C2C1=O (stereo unspecified)	/	/	16.3	-18.7	/	/
O=C(COC(=O)c1cccc(S(=O)(=O)NCc2ccccc2)c1)NC1CC1	/	/	/	-30.3	/	/
Cc1ccccc1NC(=O)COC(=O)c1ccc(S(C)(=O)=O)c([N+](=O)[O-])c1	0.3	1	-2.5	-7.5	-4.0	/
COC(=O)c1ccc(OCC(=O)c2ccc(O)cc2O)cc1	10.5	0.3	37.2	35.0	65.4*	35.5
CCOC(=O)c1cc(-c2ccccc2)nc2c(O)cccc12	/	/	/	-10.7	/	/
COc1cc(OC)cc(C(=O)NC(C(=O)Nc2ccc3c(c2)OCCO3)C(C)C)c1 (stereo unspecified)	/	/	/	-14.2	/	/
Cn1c(N)c(C(=O)COC(=O)c2ccccc2C(=O)c2ccccc2)c(=O)n(C)c1=O	/	/	/	4.4	/	/
COc1ccc(CNC(=O)c2ccc(Cl)c(S(=O)(=O)N3CCOCC3)c2)cc1OC	/	/	/	14.4	/	/
Cc1c(NC(=O)c2cc(-n3cnnc3)ccc2Cl)cccc1-c1nc2ccccc2s1	-0.9	0.2	61.1*	77.6*	79.1*	57.6*
Nc1nc(CCl)nc(N(c2ccccc2)c2ccccc2)n1	-3.7	/	89.8*	93.5*	/	90.5*
CC(=O)Nc1sc2c(c1-c1nc3ccccc3s1)CCN(C(C)C)C2	2.7	1	37.0	53.7*	-2.6	27.2
Cc1ccc2nc(Nc3ncc4c(n3)CCCC4=O)nc(C)c2c1	/	1	-7.3	/	1.5	/
N#CC1=C(N)Oc2n[nH]c(-c3cccs3)c2C1c1ccoc1 (stereo unspecified)	8.3	1.1	-18.4	-11.8	-7.9	-42.4
Cc1ccc(-c2cn3c(=O)cc(C)[nH]c3n2)cc1	-1.2	0.1	70.8*	71.1*	88.5*	69.3*
CCN(CC)S(=O)(=O)c1ccc(OCC(=O)NC(=O)Cc2ccccc2)c([N+](=O)[O-])c1	/	/	/	-4.6	/	/
CCCc1ccc(C(=O)NC(=O)c2ccccc2O)cc1	0.1	/	60.9*	74.2*	/	60.6*
Cc1ccc(-c2nc(-c3ccccn3)no2)cc1Cl	63.9*	0	88.5*	87.3*	95.4*	87.7*
CCOc1cc(/C=N/Nc2cc(C)nc(-n3nc(C)cc3C)n2)ccc1O	4.5	/	57.5*	14.5	/	54.2*
CCc1ccc2c(c1)C(c1ccc([N+](=O)[O-])cc1)=NNC(c1ccc(C)cc1)=N2	4.0	1	-7.3	15.4	2.4	/
COc1ccc(-c2nsc(C(=O)N(c3ccc(F)cc3)C(C(=O)NC3CCCC3)c3ccc(OC)cc3)c2N)cc1 (stereo unspecified)	3.4	1	5.6	0.1	-4.3	0.8
SMILES	HSP90 refold inh	FLuc stim CS	PPC-1+TRAIL kill	TRAIL sens C8	FLuc inhib CS	PPC1 cytotox
CC1(C(=O)NS(=O)(=O)c2ccccc2OC(F)(F)F)CCN1C(=O)c1ccco1 (stereo unspecified)	/	/	/	-14.3	/	/
Cn1c(=O)c2cc(NC(=O)NCc3ccc(F)cc3)ccc2n1C	/	/	/	24.4	/	/
CC(C)(C)CN1CCNC(=O)C1CC(=O)N1CCN(c2ccccc2)CC1 (stereo unspecified)	1.0	/	-9.6	13.4	/	/
Cc1ccc(C(=O)Nc2ccc(O)c(C(=O)O)c2)o1	-0.6	1	-1.2	-0.8	1.9	-7.4
COC(=O)CCCn1cc(CN2CC(N(C)C)CS2(=O)=O)nn1 (stereo unspecified)	/	/	/	4.3	/	/
CCN(CC)C(=O)CSc1ncnc2c(-c3cccs3)nsc12	-1.1	1	4.5	10.7	2.6	3.8
COc1cc2c(cc1OC)C(c1ccc([N+](=O)[O-])cc1)NC(=O)C2 (stereo unspecified)	2.6	/	/	4.5	/	/
CCCN1C/C(=C/c2ccc3c(c2)OCO3)C(=O)/C(=C/c2ccc3c(c2)OCO3)C1	-3.8	1	1.1	-9.2	0.3	/
CCc1sc(C(=O)N2CCc3ccccc32)cc1C	2.3	0.4	25.9	56.3*	62.7*	31.0
CC(=O)Oc1ccc(/C=C2/CCc3ccccc3C2=O)cc1	2.5	/	38.4	76.3*	/	44.0
O=S1(=O)c2cccc3cccc(c23)N1Cc1nnc(-c2ccccc2Br)o1	1.2	1	5.0	24.1	-3.4	/
COc1ccc(N/C=C2\CCc3ccccc3C2=O)cc1	42.0*	0.1	72.0*	86.2*	92.2*	72.4*
Cc1ccc(OCC(=O)N2CCCc3ccccc32)cc1	2.5	1	19.2	-1.7	4.0	/
CCn1c(-c2cc(-c3ccc(OC(C)C)cc3)nc3ccccc23)n[nH]c1=S	2.0	0.3	40.6	56.1*	72.3*	34.3
CC(/C=N/NC(=O)Cc1cccs1)=C\c1ccco1	-0.4	1.1	-11.6	-1.4	-6.0	/
CC1(C(=O)O)CCCN1C(=O)c1cccc(OC(F)(F)F)c1 (stereo unspecified)	/	/	/	-10.2	/	/
COc1cc(-c2[nH]nc3c2C(c2ccoc2)C(C#N)=C(N)O3)cc(OC)c1OC (stereo unspecified)	8.2	1	12.9	7.1	-4.5	19.8
CC(=O)c1ccc(NC(=S)N2CCCCCC2)cc1	-3.4	0.9	36.1	49.2	9.0	/
COc1cccc(CN2CCN(Cc3cc4ccccc4o3)CC2CCO)c1 (stereo unspecified)	0.6	/	/	-0.8	/	/
COC(=O)c1ccccc1NC(=O)C1CCCO1 (stereo unspecified)	0.0	1.1	0.5	22.7	-6.3	/
COc1ccc(C(=O)Nc2ccc(Cc3ccncc3)cc2)cc1Br	1.1	1	3.8	4.1	0.7	19.6
CC1(C(=O)NS(=O)(=O)c2ccc(Cl)cc2)CCN1C(=O)Cc1ccsc1 (stereo unspecified)	/	/	/	-10.0	/	/
CCCNC(=O)C1(C)CCN(C(=O)c2c(Cl)cccc2Cl)C1 (stereo unspecified)	/	/	/	2.8	/	/
Cn1nc(-c2ccccn2)nc2c(=O)n(C)c(=O)nc1-2	86.6*	/	30.5	96.0*	/	36.0
CCC/C(=N\NC(=O)c1csc(C)c1C)c1cccs1	0.0	0.6	39.4	40.6	41.9	/
N/C(=N\OC(=O)c1ccc2c(c1)OCO2)c1cccnc1	2.0	0	74.2*	82.4*	96.6*	73.6*
Cc1ccc(-c2cc(=O)c3cc(Cl)ccc3[nH]2)cc1	8.0	0.4	64.7*	/	56.9*	60.3*
CCOC(=O)C1=CCN(S(=O)(=O)c2ccccc2F)C1c1ccc(Cl)c(Cl)c1 (stereo unspecified)	/	/	/	-5.9	/	/
O=[N+]([O-])c1cc(/C=N/NC(=S)Nc2ccccc2Cl)ccc1Cl	0.6	1.1	36.8	0.2	-6.8	28.5

Assay outcomes deposited in PubChem BioAssay by several laboratories.
